Reference: ChEMBL document CHEMBL1138797, “6-azapyrimidine-2'-deoxy-4'-thionucleosides: antiviral agents against TK+ and TK- HSV and VZV strains” (J Med Chem, 2004)
Values after ≈ are worked out from the molar mass of the structure shown.

Tests used:
E6SM [1] = assay: Minimum cytotoxic concentration that caused a microscopically detectable alteration of cell morphology in E6SM Cell Culture; assay type: functional; details: Homo sapiens
E6SM [2] = assay: Effective concentration required to reduce HSV-2 strain G virus plaque formation by 50% in E6SM Cell Culture; assay type: functional, cell-based; details: Homo sapiens
In short: (§1)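 Confluent E6SM cell cultures in microtiter trays were infected with 20 PFU for a 1 h adsorption period, then washed free of residual virus and incubated with serial compound dilutions (400, 200, 100, ... μg/mL). Plaque formation was read when cytopathicity was complete in virus controls. […] The TK-deficient HSV-1 line refers to HSV-1/TK⁻ ACVʳ.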

HEL [3] = assay: Effective concentration required to reduce CMV AD169 strain virus plaque formation by 50% in HEL cell culture; assay type: functional, cell-based, Cytomegalovirus; details: Homo sapiens
In short: (§2)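 Plaque-reduction assay in confluent HEL cell cultures. After 1 h adsorption of a 20 PFU virus input, residual virus was removed and cells were incubated with graded compound concentrations. Plaques were scored once cytopathicity was complete in untreated infected controls. […] The TK-deficient VZV line refers to strain YS/R.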

HEL [4] = assay: Effective concentration required to reduce CMV davis strain virus plaque formation by 50% in HEL cell culture; assay type: functional, cell-based, Cytomegalovirus; details: Homo sapiens; in short: as §2
E6SM [5] = assay: Effective concentration required to reduce vaccinia virus plaque formation by 50% in E6SM Cell Culture; assay type: functional, cell-based; details: Homo sapiens; in short: as §1
E6SM [6] = assay: Effective concentration required to reduce HSV-1 strain KOS ACV virus plaque formation by 50% in E6SM Cell Culture; assay type: functional, cell-based; details: Homo sapiens; in short: as §1
E6SM [7] = assay: Effective concentration required to reduce HSV-1 strain KOS virus plaque formation by 50% in E6SM Cell Culture; assay type: functional, cell-based; details: Homo sapiens; in short: as §1
HEL [8] = assay: Effective concentration required to reduce […] (thymidine kinase deficient) VZV strain 07/1 virus plaque formation by 50% in HEL cell culture; assay type: functional, cell-based, Human alphaherpesvirus 3; details: Homo sapiens
HEL [9] = assay: Effective concentration required to reduce TK+ (thymidine kinase presence) VZV strain YS virus plaque formation by 50% in HEL cell culture; assay type: functional, cell-based, Human alphaherpesvirus 3; details: Homo sapiens
HEL [10] = assay: Effective concentration required to reduce TK+ (thymidine kinase presence) VZV strain OKA virus plaque formation by 50% in HEL cell culture; assay type: functional, cell-based, Human alphaherpesvirus 3; details: Homo sapiens
HEL [11] = assay: Effective concentration required to reduce […] (thymidine kinase deficient) VZV strain YS/R virus plaque formation by 50% in HEL cell culture; assay type: functional, cell-based, Human alphaherpesvirus 3; details: Homo sapiens
[12] = Minimum cytotoxic concentration that causes microscopically detectable alteration of cell morphology in HEL cell culture; assay type: cell-based; details: human, HEL cells
[13] = Cytotoxic concentration required to reduce HEL cell growth by 50%; assay type: cell-based; details: human, HEL cells
HEL [14] = assay: Effective concentration required to reduce […] (thymidine kinase deficient) VZV strain YS/R virus plaque formation by 50% in HEL cell culture; No complete inhibition; assay type: functional, cell-based, Human alphaherpesvirus 3; details: Homo sapiens; in short: as §2

Compound	MCC (E6SM [1]) [µg/mL]	EC50 (E6SM [2]) [µg/mL]	EC50 (HEL [3]) [µM]	EC50 (HEL [4]) [µM]	EC50 (E6SM [5]) [µg/mL]	EC50 (E6SM [6]) [µg/mL]	EC50 (E6SM [7]) [µg/mL]	EC50 (HEL [8]) [µM]	EC50 (HEL [9]) [µM]	EC50 (HEL [10]) [µM]	EC50 (HEL [11]) [µM]	MCC [12] [µM]	CC50 [13] [µM]	EC50 (HEL [14]) [µM]
Nc1nc2c(ncn2COCCO)c(=O)[nH]1 [ACYCLOVIR]	> 400	0.07 (≈ 0.311 µM)	> 200	> 400	0.38 (≈ 1.69 µM)	48 (≈ 213 µM)	0.07 (≈ 0.311 µM)							
Cc1nn([C@H]2C[C@H](O)[C@@H](CO)S2)c(=O)[nH]c1=S	> 200	120 (≈ 436 µM)	> 40	> 40	120 (≈ 436 µM)	120 (≈ 436 µM)	120 (≈ 436 µM)	> 40	> 40	> 40	> 40	> 40	> 40	
CC(=O)OC[C@H]1S[C@@H](n2nc(C)c(=S)[nH]c2=O)C[C@@H]1OC(C)=O	≥ 40	> 8	> 40	> 40	> 8	> 8	> 8	> 40	> 40	> 40	> 40	> 40	> 40	
O=c1[nH]c(=O)n([C@H]2C[C@H](O)[C@@H](CO)O2)cc1/C=C/Br [BRIVUDINE]	> 400	80 (≈ 240 µM)	> 150	> 400	> 400	16 (≈ 48 µM)	0.01 (≈ 0.03 µM)	29	0.003	0.003	56			
CCc1nn([C@H]2C[C@H](O)[C@@H](CO)S2)c(=O)nc1O	> 200	> 200	> 40	> 40	> 200	> 200	120 (≈ 439 µM)	> 40	> 40	> 40	> 40	> 40		
Nc1nc2c(ncn2COC(CO)CO)c(=O)[nH]1 [GANCICLOVIR]	> 100	0.003 (≈ 0.0118 µM)	0.5	1.5	> 100	2.4 (≈ 9.4 µM)	0.004 (≈ 0.0157 µM)					> 150	> 150	
CCCc1nn([C@H]2C[C@H](O)[C@@H](CO)S2)c(=O)[nH]c1=O	> 200	> 200	> 40	> 40	> 200	120 (≈ 418 µM)	> 200	> 40	> 40	> 40	> 40	> 40	> 40	
Cc1nn([C@H]2C[C@H](O)[C@@H](CO)S2)c(=O)nc1O	> 200	3.2 (≈ 12.3 µM)	> 200	> 200	2.2 (≈ 8.48 µM)	18 (≈ 69.4 µM)	1.3 (≈ 5.01 µM)	14	4.1	2.5		> 200	166	≥ 5
Cc1nn([C@H]2C[C@H](O)[C@@H](CO)S2)c(=O)nc1N	> 200	24 (≈ 92.9 µM)	> 40	> 40	24 (≈ 92.9 µM)	120 (≈ 465 µM)	24 (≈ 92.9 µM)	> 40	> 40	> 40	> 40	> 40	> 40	
